# Key:
# HCT-116 [1] = assay: Cytotoxicity against human HCT116 cells assessed as surviving fraction at 0.001 ug/ml after 168 hrs; type: functional
# In short: (§1)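 HCT-116 cells exposed to drug at 0.001-10 µg/mL for 2 h, 24 h or continuously (168 h). Surviving clonogenic cells counted. 90% kill (S10) used as comparison point.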
# HCT-116 [2] = assay: Cytotoxicity against human HCT116 cells assessed as surviving fraction at 0.01 ug/ml after 168 hrs; type: functional; in short: as §1
# L1210 [3] = assay: Cytotoxicity against mouse L1210 cells at 3.75 ug by disk diffusion assay; type: functional
# In short: (§2)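 15 µL of sample dried overnight on 6.5 mm filter disk. Disk placed near edge of 60 mm dish of cells plated in soft agar, incubated 7-10 days. Zone of inhibition measured from disk edge to start of normal-sized colony formation, disk diameter taken as 200 units. Overly toxic samples diluted 1:4 or 1:10 and retested.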
# [4] = Cytotoxicity against human CFU-GM cells at 60 ug by disk diffusion assay; type: functional; in short: as §2
# MC-38 [5] = assay: Cytotoxicity against mouse Colon 38 cells at 3.75 ug by disk diffusion assay; type: functional; in short: as §2
# L1210 [6] = assay: Cytotoxicity against mouse L1210 cells at 0.94 ug by disk diffusion assay; type: functional; in short: as §2
# HCT-116 [7] = assay: Cytotoxicity against human HCT116 cells assessed as surviving fraction at 0.1 ug/ml after 24 hrs; type: functional; in short: as §1
# HCT-116 [8] = assay: Cytotoxicity against human HCT116 cells assessed as surviving fraction at 0.0001 ug/ml after 2 hrs; type: functional
# HCT-116 [9] = assay: Cytotoxicity against human HCT116 cells assessed as surviving fraction at 1 ug/ml after 2 hrs; type: functional; in short: as §1
# HCT-116 [10] = assay: Cytotoxicity against human HCT116 cells assessed as surviving fraction at 0.01 ug/ml after 2 hrs; type: functional; in short: as §1
# HCT-116 [11] = assay: Cytotoxicity against human HCT116 cells assessed as surviving fraction at 0.01 ug/ml after 24 hrs; type: functional; in short: as §1
# L1210 [12] = assay: Cytotoxicity against mouse L1210 cells at 60 ug by disk diffusion assay; type: functional; in short: as §2
# HCT-116 [13] = assay: Cytotoxicity against human HCT116 cells at 15 ug by disk diffusion assay; type: functional; in short: as §2
# [14] = Inhibition of bovine heart mitochondrial complex1 activity; set-up: species or system Bos taurus
# In short: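 Bovine heart submitochondrial particles, 15 µg/mL, in 0.25 M sucrose, 1 mM MgCl2, 50 mM phosphate pH 7.5. Inhibitor added at various concentrations and equilibrated 5 min. Reaction started with 150 µM NADH and followed spectrophotometrically at 340 nm. IC50 derived.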
# MC-38 [15] = assay: Cytotoxicity against mouse Colon 38 cells at 0.94 ug by disk diffusion assay; type: functional; in short: as §2
# [16] = Cytotoxicity against human CFU-GM cells at 15 ug by disk diffusion assay; type: functional; in short: as §2
# HCT-116 [17] = assay: Cytotoxicity against human HCT116 cells assessed as surviving fraction at 10 ug/ml after 2 hrs; type: functional; in short: as §1
# HCT-116 [18] = assay: Cytotoxicity against human HCT116 cells assessed as surviving fraction at 0.001 ug/ml after 2 hrs; type: functional; in short: as §1
# [19] = Cytotoxicity against human CFU-GM cells at 0.94 ug by disk diffusion assay; type: functional; in short: as §2
# HCT-116 [20] = assay: Cytotoxicity against human HCT116 cells assessed as surviving fraction at 0.001 ug/ml after 24 hrs; type: functional; in short: as §1
# HCT-116 [21] = assay: Cytotoxicity against human HCT116 cells assessed as surviving fraction at 0.0001 ug/ml after 168 hrs; type: functional
# [22] = Cytotoxicity against human CFU-GM cells at 3.75 ug by disk diffusion assay; type: functional; in short: as §2
# HCT-116 [23] = assay: Cytotoxicity against human HCT116 cells assessed as surviving fraction at 10 ug/ml after 24 hrs; type: functional; in short: as §1
# HCT-116 [24] = assay: Cytotoxicity against human HCT116 cells assessed as surviving fraction at 0.1 ug/ml after 2 hrs; type: functional; in short: as §1
# MC-38 [25] = assay: Cytotoxicity against mouse Colon 38 cells at 15 ug by disk diffusion assay; type: functional; in short: as §2
# MC-38 [26] = assay: Cytotoxicity against mouse Colon 38 cells at 60 ug by disk diffusion assay; type: functional; in short: as §2
# HCT-116 [27] = assay: Cytotoxicity against human HCT116 cells assessed as surviving fraction at 1 ug/ml after 24 hrs; type: functional; in short: as §1
# HCT-116 [28] = assay: Cytotoxicity against human HCT116 cells assessed as surviving fraction at 1 ug/ml after 168 hrs; type: functional; in short: as §1
# HCT-116 [29] = assay: Cytotoxicity against human HCT116 cells; type: functional, cell-based
# HCT-116 [30] = assay: Cytotoxicity against human HCT116 cells assessed as surviving fraction at 0.1 ug/ml after 168 hrs; type: functional; in short: as §1
# HCT-116 [31] = assay: Cytotoxicity against human HCT116 cells assessed as surviving fraction at 0.0001 ug/ml after 24 hrs; type: functional
# [32] = Cytotoxicity against human H125M cells at 15 ug by disk diffusion assay; type: functional; in short: as §2
# HCT-116 [33] = assay: Cytotoxicity against human HCT116 cells assessed as surviving fraction at 10 ug/ml after 168 hrs; type: functional; in short: as §1
# CCRF-CEM [34] = assay: Cytotoxicity against human CEM cells at 15 ug by disk diffusion assay; type: functional; in short: as §2
# L1210 [35] = assay: Cytotoxicity against mouse L1210 cells at 15 ug by disk diffusion assay; type: functional; in short: as §2
# L1210 [36] = assay: Cytotoxicity against mouse L1210 cells at 30 ug by disk diffusion assay; type: functional; in short: as §2
# [37] = Cytotoxicity against human CFU-GM cells at 30 ug by disk diffusion assay; type: functional; in short: as §2
# CCRF-CEM [38] = assay: Cytotoxicity against human CEM cells at 30 ug by disk diffusion assay; type: functional; in short: as §2
# HCT-116 [39] = assay: Cytotoxicity against human HCT116 cells at 30 ug by disk diffusion assay; type: functional; in short: as §2
# MC-38 [40] = assay: Cytotoxicity against mouse Colon 38 cells at 0.3 ug by disk diffusion assay; type: functional; in short: as §2
# MC-38 [41] = assay: Cytotoxicity against mouse Colon 38 cells at 30 ug by disk diffusion assay; type: functional; in short: as §2
# L1210 [42] = assay: Cytotoxicity against mouse L1210 cells at 0.3 ug by disk diffusion assay; type: functional; in short: as §2
# [43] = Cytotoxicity against human CFU-GM cells at 0.3 ug by disk diffusion assay; type: functional; in short: as §2
# [44] = Cytotoxicity against human H125M cells at 30 ug by disk diffusion assay; type: functional; in short: as §2
# [45] = Cytotoxicity against human CFU-GM cells at 3 ug by disk diffusion assay; type: functional; in short: as §2
# L1210 [46] = assay: Cytotoxicity against mouse L1210 cells at 3 ug by disk diffusion assay; type: functional; in short: as §2
# MC-38 [47] = assay: Cytotoxicity against mouse Colon 38 cells at 3 ug by disk diffusion assay; type: functional; in short: as §2
compound,measurement,setting,value
CCCCCCCCCCC(O)C1CCC(C2CCC(C(O)CCCCCCCC[C@H](O)CC3=C[C@@H](C)OC3=O)O2)O1 (stereo partly drawn) [ASIMICIN],Activity,HCT-116 [1],0.001
same,Activity,HCT-116 [2],0.001
same,inhibition zone (IZ),L1210 [3],400 Zone units
same,inhibition zone (IZ),[4],600 Zone units
same,inhibition zone (IZ),MC-38 [5],950 Zone units
same,inhibition zone (IZ),L1210 [6],150 Zone units
same,Activity,HCT-116 [7],0.54
same,Activity,HCT-116 [8],0.97
same,Activity,HCT-116 [9],0.8
same,Activity,HCT-116 [10],0.8
same,Activity,HCT-116 [11],0.73
same,inhibition zone (IZ),L1210 [12],600 Zone units
same,inhibition zone (IZ),HCT-116 [13],600 Zone units
same,IC50,[14],1.2 nM
same,inhibition zone (IZ),MC-38 [15],650 Zone units
same,inhibition zone (IZ),[16],300 Zone units
same,Activity,HCT-116 [17],0.66
same,Activity,HCT-116 [18],0.94
same,inhibition zone (IZ),[19],0 Zone units
same,Activity,HCT-116 [20],0.88
same,Activity,HCT-116 [21],0.66
same,inhibition zone (IZ),[22],500 Zone units
same,Activity,HCT-116 [23],0.12
same,Activity,HCT-116 [24],0.98
same,inhibition zone (IZ),MC-38 [25],900 Zone units
same,inhibition zone (IZ),MC-38 [26],800 Zone units
same,Activity,HCT-116 [27],0.48
same,Activity,HCT-116 [28],0.001
same,IC50,HCT-116 [29],0.51 nM
same,Activity,HCT-116 [30],0.001
same,Activity,HCT-116 [31],1
same,inhibition zone (IZ),[32],300 Zone units
same,Activity,HCT-116 [33],0.001
same,inhibition zone (IZ),CCRF-CEM [34],200 Zone units
same,inhibition zone (IZ),L1210 [35],200 Zone units
CCCCCCCCCC[C@@H](O)[C@H]1CC[C@@H]([C@@H]2CC[C@@H]([C@H](O)CCCCCCCCCC[C@@H](O)CC3=C[C@H](C)OC3=O)O2)O1,inhibition zone (IZ),L1210 [36],300 Zone units
same,inhibition zone (IZ),[37],650 Zone units
same,inhibition zone (IZ),CCRF-CEM [38],200 Zone units
same,inhibition zone (IZ),HCT-116 [39],500 Zone units
same,inhibition zone (IZ),MC-38 [40],450 Zone units
same,IC50,[14],2 nM
same,inhibition zone (IZ),MC-38 [41],850 Zone units
same,inhibition zone (IZ),L1210 [42],100 Zone units
same,inhibition zone (IZ),[43],450 Zone units
same,inhibition zone (IZ),[44],500 Zone units
same,inhibition zone (IZ),[45],550 Zone units
same,inhibition zone (IZ),L1210 [46],200 Zone units
same,inhibition zone (IZ),MC-38 [47],700 Zone units
